The record followed here is ChEMBL document CHEMBL1122442, “Antifertility agents. 38. Effect of the side chain and its position on the activity of 3,4-diarylchromans” (1983).

Calls of active or inactive are those of the source. No cut-off for these calls is given here.

The species entered for test [1] is Rattus norvegicus. The experiment in a line: Effective dose for antiimplantation activity in male albino rats. The note with it: in the assay text read “female” for “male”. It is filed as functional. The procedure, abridged:
(§1)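 Colony-bred adult female albino rats (150-170 g) mated with fertile coeval males; suspension in gum acacia given orally on days 1-7 postcoitum; positive only when implants were wholly absent from both uterine horns.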

In test [2] the target is T1, Estrogen receptor (Rattus norvegicus) (UniProt P06211+Q62986).
Test [3] relates to Rattus norvegicus. As to the kind of experiment: Effective dose for antiimplantation activity in male albino rats at 2 mg/Kg;IN-Inactive. It is filed as functional, organism-based. The note with it: in the assay text read “female” for “male”. The essentials: as §1
For test [4], the system named is Rattus norvegicus. As to the kind of experiment: Effective dose for anti-implantation activity in female albino rats at 10 mg/kg; IN-Inactive.
Test [5] deals with T1, Estrogen receptor (Rattus norvegicus). The experiment in a line: Relative binding affinity for uterine cytosol 17-beta-estradiol receptor from immature rats; N-Nil. It is filed as protein assay. The procedure, abridged: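 Competitive binding against 17β-estradiol for uterine cytosol receptor from immature Charles Foster rats aged 21-25 days; dextran-coated charcoal removes unbound steroid; expressed as relative binding affinity.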

Test [6] relates to Rattus norvegicus. As to the kind of experiment: Effective dose for anti-implantation activity in female albino rats at 10 mg/kg; A-Active.
For test [7], the species on record is Rattus norvegicus. As to the kind of experiment: Effective dose for anti-implantation activity in male albino rats; Nil. It counts as functional, organism-based. The note with it: in the assay text read “female” for “male”. The essentials: as §1
Test [8] concerns the target T1, Estrogen receptor (Rattus norvegicus). The experiment in a line: Effect on uterine weight gain in immature rats by subcutaneous dose; N-Nil. It counts as functional. The essentials: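 Immature rats (25-30 g); dosed subcutaneously once daily for 3 days in 0.2 mL saline/propylene glycol (1:1, v/v); estrogenicity read as uterine weight gain.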

As for `CC1(C)Oc2cc(O)ccc2C(c2ccc(OCCN3CCCC3)cc2)C1c1ccccc1` (centres undefined), the ED100 in the test filed under Rattus norvegicus [1] was determined as 0.25 mg/kg/day. Also, in test [2], the Estrogenic effect is 11.8.

In the case of `COc1ccc2c(c1)OC(C)(C)C(c1ccccc1)C2c1cccc(OCCN2CCCC2)c1` (stereo in doubt; 22), in the test with Rattus norvegicus [3], the ED100 result was “inactive”.

Turning to `COc1ccc2c(c1)OC(C)(C)C(c1ccccc1)=C2c1ccccc1OCCN1CCCC1`, in the test with Rattus norvegicus [4], the ED100 result is “inactive”. In addition, the “relative binding affinity (RBA)” value in test [5] is “inactive”.

On to `COc1ccc2c(c1)OC(C)(C)C(c1ccc(O)cc1)=C2c1ccccc1`, for which the ED100 result in the test with Rattus norvegicus [6] is “Active”. Besides, the ED100 result in the test with Rattus norvegicus [3] is “inactive”.

On to `COc1ccc2c(c1)OC(C)(C)C(c1ccccc1)C2c1ccccc1OCCN1CCCC1` (centres undefined), for which the “relative binding affinity (RBA)” value in test [5] is “inactive”. Moreover, the ED100 result in the test on Rattus norvegicus [3] was “inactive”.

The compound `COc1ccc2c(c1)OC(C)(C)C(c1ccccc1)C2c1ccc(OCCN2CCCC2)cc1` (stereo in doubt; 2) [ORMELOXIFENE] registered an ED100 in the test filed under Rattus norvegicus [1] of 50 mg/kg/day.

The compound `CCN(CC)CCOc1ccc(C2c3ccc(OC)cc3OC(C)(C)C2c2ccccc2)cc1.Cl` (centres undefined) displayed an ED100 in the test listed under Rattus norvegicus [1] of 0.3 mg/kg/day.

As to `COc1ccc2c(c1)OC(C)(C)C(c1ccccc1)C2c1ccc(O)cc1` (centres undefined), the ED100 entry in the test listed under Rattus norvegicus [7] was “inactive”. This compound yielded an Estrogenic effect in test [2] of 0.2.

`COc1ccc2c(c1)OC(C)(C)C(c1ccccc1)C2c1ccc(OCCN2CCCC2)cc1` (stereo in doubt; 1) [ORMELOXIFENE] had an ED100 in the test filed under Rattus norvegicus [1] of 0.25 mg/kg/day.

On to `COc1ccc2c(c1)OC(C)(C)C(c1ccccc1)C2c1ccc(OCCN2CCCC2)cc1` (stereo in doubt; 1), for which, in test [2], the Estrogenic effect turned out to be 0.56.

In turn, `COc1ccc2c(c1)OC(C)(C)C(c1ccc(OCCN3CCCC3)cc1)C2c1ccccc1` (centres undefined) had an ED100 in the test listed under Rattus norvegicus [1] of 2 mg/kg/day. The compound further had an Estrogenic effect in test [2] of 2.2. Also, the “relative binding affinity (RBA)” value in test [5] was “inactive”. In addition, the ED100 result with Rattus norvegicus [3] is “inactive”.

Take `COc1ccc2c(c1)OC(C)(C)C(c1ccc(OCCN3CCCC3)cc1)=C2c1ccccc1`: the “relative binding affinity (RBA)” value in test [5] is “inactive”. The ED100 entry in the test on Rattus norvegicus [3] was “inactive”.

`COc1ccc2c(c1)OC(C)(C)C(c1ccc(O)cc1)C2c1ccccc1` (stereo in doubt; 33) displayed an ED100 in the test listed under Rattus norvegicus [1] of 1 mg/kg/day.

For the compound `COc1ccc2c(c1)OC(C)(C)C(c1ccccc1)=C2c1cccc(OCCN2CCCC2)c1.Cl`, the ED100 in the test listed under Rattus norvegicus [1] worked out at 1 mg/kg/day.

Consider `COc1ccc2c(c1)OC(C)(C)C(c1ccccc1)C2c1ccc(OCCCN2CCCC2)cc1.Cl` (centres undefined), for which the ED100 in the test filed under Rattus norvegicus [1] amounted to 0.3 mg/kg/day.

In turn, `COc1ccc2c(c1)OC(C)(C)C(c1ccccc1)C2c1ccc(OCCN(C)C)cc1.Cl` (centres undefined) came in with an ED100 in the test filed under Rattus norvegicus [1] of 2 mg/kg/day.

With `COc1ccc2c(c1)OC(C)(C)C(c1ccccc1)=C2c1ccc(OCCN2CCCC2)cc1`, in the test listed under Rattus norvegicus [1], the ED100 worked out at 5 mg/kg/day.

On to `COc1ccc2c(c1)OC(C)(C)C(c1ccc(O)cc1)C2c1ccccc1` (stereo in doubt; 31), for which the ED100 entry in the test on Rattus norvegicus [4] was “inactive”.

For `COc1ccc2c(c1)OC(C)(C)C(c1ccccc1)C2c1cccc(OCCN2CCCC2)c1` (stereo in doubt; 11), in the test on Rattus norvegicus [3], the ED100 entry is “inactive”.

In the case of `COc1ccc2c(c1)OC(C)(C)C(c1ccccc1)C2c1ccc(OCCN2CCCC2)cc1` (stereo in doubt; 2), the Estrogenic effect entry in test [8] is “inactive”.
